Consider 37 compounds from ChEMBL document CHEMBL1152738, “Synthesis and in vitro antitubercular activity of a series of quinoline derivatives” (2009).

SMILES strings stand for the structures. In brackets after ≈: the same amount, converted by molar mass.

The assay relates to Mycobacterium tuberculosis. Description: Antitubercular activity against Mycobacterium tuberculosis H37Rv after 5 days by microplate alamar blue assay. The assay is classed as functional. To be noted: 120 h. In outline:
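M. tuberculosis H37Rv (ATCC 27294, rifampin- and isoniazid-susceptible) tested by MABA. Compounds serially diluted directly in Middlebrook 7H9 broth in 96-well plates, which were sealed and incubated at 37 °C for 5 days. A fresh 1:1 Alamar Blue/10% Tween 80 mix was then added and plates were incubated 24 h more. MIC was the lowest concentration preventing the blue-to-pink colour change.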
A general note: The colour change of resazurin is a common sign of viable cells or microbes.

As usually defined, the MIC is the least concentration at which growth counts as inhibited.

`CCN(CC)Cc1cc(Nc2ccnc3cc(Cl)ccc23)ccc1O.Cl`: the MIC worked out at 100 µg/mL.

For the compound `NCCCNc1ccnc2cc(Cl)ccc12`, the MIC was greater than 100 µg/mL.

The compound `NCCCCNc1ccnc2cc(Cl)ccc12` gave an MIC greater than 100 µg/mL.

With `NCCCCCCNc1ccnc2cc(Cl)ccc12`, inhibition of growth (MIC) required 25 µg/mL (≈ 90 µM).

As for `CC(C)NCCNc1ccnc2cc(Cl)ccc12`, the MIC was greater than 100 µg/mL.

Compound `ClCCNc1ccnc2cc(Cl)ccc12` displayed an MIC of 12.5 µg/mL (≈ 51.8 µM).

`OCCNc1ccnc2cc(Cl)ccc12` registered an MIC greater than 100 µg/mL.

In the case of `OCCNc1ccnc2ccccc12`, the MIC is greater than 100 µg/mL.

`ClCCNc1ccnc2ccccc12` came in with an MIC greater than 100 µg/mL.

Compound `[N-]=[N+]=Nc1ccnc2cc(Cl)ccc12` yielded an MIC greater than 100 µg/mL.

Consider `ClCCCNc1ccnc2cc(Cl)ccc12`, for which the MIC was 50 µg/mL (≈ 196 µM).

The compound `Nc1ccnc2cc(Cl)ccc12` had an MIC greater than 100 µg/mL.

Consider `N#CCCNc1ccnc2cc(Cl)ccc12`, for which the MIC was greater than 100 µg/mL.

Take `CCCNCCNc1ccnc2cc(Cl)ccc12`: the lowest concentration to inhibit growth (MIC) was 100 µg/mL (≈ 379 µM).

As to `CCCNc1ccnc2cc(Cl)ccc12`, it took 50 µg/mL (≈ 227 µM) to inhibit growth (MIC).

Compound `CC(C)Nc1ccnc2cc(Cl)ccc12` yielded an MIC of 50 µg/mL (≈ 227 µM).

Consider `CCCCNc1ccnc2cc(Cl)ccc12`, for which 12.5 µg/mL (≈ 53.3 µM) was the least that counted as inhibitory (MIC). Against the preceding compound, the MIC is about 4-fold lower.

Compound `OCCCNc1ccnc2cc(Cl)ccc12` returned an MIC greater than 100 µg/mL.

Compound `CC[C@H](CO)Nc1ccnc2cc(Cl)ccc12` gave an MIC greater than 100 µg/mL.

As to `CCCCNc1ccnc2ccccc12`, the MIC is 50 µg/mL (≈ 250 µM).

Compound `[N-]=[N+]=NCCNc1ccnc2cc(Cl)ccc12` had an MIC of 50 µg/mL (≈ 202 µM).

`NCCCCCCCCNc1ccnc2cc(Cl)ccc12`: the MIC amounted to 6.25 µg/mL (≈ 20.4 µM). This MIC is about 8-fold lower than that of the compound before.

`NCCCCCCCCCCNc1ccnc2cc(Cl)ccc12`: the MIC stood at 3.12 µg/mL (≈ 9.34 µM).

Turning to `CCCCNCCNc1ccnc2cc(Cl)ccc12`, the MIC was greater than 100 µg/mL.

Regarding `CNCCNc1ccnc2cc(Cl)ccc12`, the MIC is greater than 100 µg/mL.

`Clc1ccc2c(NCCNC3CCCCC3)ccnc2c1` returned an MIC of 100 µg/mL (≈ 329 µM).

`OCCNCCNc1ccnc2cc(Cl)ccc12` gave an MIC greater than 100 µg/mL.

In turn, `CCC(CCl)Nc1ccnc2cc(Cl)ccc12` (configuration not stated) came in with an MIC of 50 µg/mL (≈ 186 µM).

Turning to `Clc1ccc2c(NCCNCc3ccccc3)ccnc2c1`, the MIC was found to be 50 µg/mL (≈ 160 µM).

Compound `CC[C@@H](CO)Nc1ccnc2cc(Cl)ccc12` showed an MIC greater than 100 µg/mL.

`NCCNc1ccnc2cc(Cl)ccc12` gave an MIC greater than 100 µg/mL.

In turn, `CNc1ccnc2cc(Cl)ccc12` returned an MIC of 100 µg/mL (≈ 519 µM).

The compound `CCC(CO)Nc1ccnc2cc(Cl)ccc12` (racemic) came in with an MIC greater than 100 µg/mL.

`OC(c1cc(C(F)(F)F)nc2c(C(F)(F)F)cccc12)C1CCCCN1` (configuration not stated) [MEFLOQUINE] returned an MIC of 25 µg/mL (≈ 66.1 µM).

Turning to `COc1cc(NC(C)CCCN)c2ncccc2c1` (configuration not stated) [PRIMAQUINE], the MIC was found to be 50 µg/mL (≈ 193 µM). Against the preceding compound, the MIC is about 2-fold higher.

Take `C=C[C@H]1CN2CC[C@H]1C[C@H]2[C@H](O)c1ccnc2ccc(OC)cc12` [QUININE]: 100 µg/mL (≈ 308 µM) was the least that counted as inhibitory (MIC). Compared with the last compound, the MIC is about 2-fold higher.

Turning to `Nc1ccnc2ccccc12` [QUINOLIN-4-AMINE], the MIC is greater than 100 µg/mL.
